In article PMC10796979 (The Journal of Biological Chemistry, 2023):

T1: C3aR1 (Homo sapiens, UniProt Q16581)
T1 sequence (Q16581 1-482): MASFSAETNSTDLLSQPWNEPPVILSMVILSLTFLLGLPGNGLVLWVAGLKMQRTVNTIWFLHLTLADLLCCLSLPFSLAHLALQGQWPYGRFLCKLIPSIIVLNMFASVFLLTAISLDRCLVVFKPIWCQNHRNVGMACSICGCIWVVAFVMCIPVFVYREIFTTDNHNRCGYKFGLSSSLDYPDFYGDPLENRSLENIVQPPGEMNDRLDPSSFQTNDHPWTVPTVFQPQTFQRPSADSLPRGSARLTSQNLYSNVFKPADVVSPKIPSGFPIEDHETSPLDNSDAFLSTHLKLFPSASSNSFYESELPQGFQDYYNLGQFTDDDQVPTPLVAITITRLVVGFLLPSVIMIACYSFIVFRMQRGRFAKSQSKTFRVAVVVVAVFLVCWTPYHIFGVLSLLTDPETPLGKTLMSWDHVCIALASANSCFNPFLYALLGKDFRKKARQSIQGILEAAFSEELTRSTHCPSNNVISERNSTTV

T2: Complement C3a receptor 1 (C3aR1) fused to Rluc8 on the C-terminus (UniProt Q16581)
T2 sequence: T1 sequence (Q16581 1-482)


Key:
C3aR1 [1] = molecular target: T1, C3aR1; experiment: Gi/o-mediated cAMP inhibition Glosensor assay; type: cell-based
3T3-L1 cells = experiment: Fluo-4 calcium influx assay in 3T3-L1 cells; type: cell-based
Outline: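 3T3-L1 cells plated at 60% confluency on collagen-coated chamber slides. Next day, medium replaced with HBSS and cells loaded with 2.5 μM Fluo-4 AM for 30 min. Single cells imaged every second for 3 min, with treatment added at 30 s; UTP served as positive control. AUC over the first 60 s taken after background removal, with each cell normalised to its basal intensity. Values were normalised to control and rescaled to 0–1.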

3T3-L1 adipocytes = experiment: Lipolysis; type: cell-based; conditions: 30 min or 3 h incubation
Outline: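 3T3-L1 cells differentiated with insulin-containing medium and used 8–9 days after induction. Serum-starved in KRH buffer, then given ISO 50 nM plus test compound (10 nM to 1 μM) for 30 min or 3 h. Medium heat-inactivated at 60 °C for 20 min, then glycerol measured colorimetrically at 540 nm. Glycerol normalised to Bradford protein and expressed as fold over control in the same experiment. One-way ANOVA with Tukey.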

C3aR1 [2] = molecular target: T1, C3aR1; experiment: C3aR1 β-arrestin1 recruitment BRET assay; type: cell-based
Outline: (§1)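 HEK293T co-transfected 1:3:15 with C-terminal Rluc8-tagged C3aR1, GRK2 and N-terminal Venus-β-arrestin1 or Venus-β-arrestin2, then plated overnight in DMEM with 1% dialyzed FBS. Cells washed, then test compound (3×) added in HBSS/HEPES buffer, pH 7.4. Coelenterazine h (5 μM final) added 15 min before reading at 485/530 nm, at time points up to 60 min, 37 °C. Net BRET was Venus/Rluc8 corrected against wells lacking Venus-arrestin, plotted against concentration.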

C3aR1 [3] = molecular target: T1, C3aR1; experiment: ELISA surface expression; type: cell-based
C3aR1 [4] = molecular target: T1, C3aR1; experiment: C3aR1 G protein dissociation BRET assay; type: cell-based
Outline: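 HEK293T co-transfected 1:1:1:1 with Gα-Rluc8, Gβ1, GFP2-Gγ and C3aR1, repeated for each Gα subtype (i, o, z, s, olf, q, 11–15). Cells plated overnight in DMEM with 1% dialyzed FBS. Test compound (3×) added in duplicate in HBSS/20 mM HEPES/0.1% BSA/0.01% ascorbic acid, pH 7.4, for 60 min at 37 °C. Coelenterazine 400a (5 μM final) added for 15 min; read at 400/515 nm. GFP2/Rluc8 ratio fitted by log(agonist)-response; three independent experiments, mean and SEM.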

C3aR1 [5] = molecular target: T1, C3aR1; experiment: C3aR1 β-arrestin2 recruitment BRET assay; type: cell-based
Outline: as §1

[6] = molecular target: T2, Complement C3a receptor 1 (C3aR1) fused to Rluc8 on the C-terminus

Molecule	activity in FSK-induced Gi/o-mediated cAMP inhibition (C3aR1 [1])	induction of calcium influx by the compound alone (3T3-L1 cells)	potentiation of adrenergic (ISO)-induced lipolysis (3T3-L1 adipocytes)	β-arrestin1 recruitment potency compared to C3a63-77 (C3aR1 [2])	β-arr2-dependent C3aR1 internalization compared to C3a63-77 (C3aR1 [3])	fold more potent to cause G protein dissociation compared to C3a63-77 (C3aR1 [4]; Gi/o/z subtypes)	G protein dissociation activity across Gi/o/z subtypes (C3aR1 [4]; all tested Gi/o/z subtypes)	G protein dissociation at Gs, Gq or G12/13 subtypes (C3aR1 [4]; full screen panel of Gα proteins)	β-arrestin2 recruitment potency compared to C3a63-77 (C3aR1 [5])	recruitment of Venus-β-arrestin2 to C3aR1-Rluc8 by BRET, EC50 of the agonist [6]	recruitment of Venus-β-arrestin1 to C3aR1-Rluc8 by BRET, EC50 of the agonist [6]
NC(N)=NCCC[C@H](NC(=O)COCC(c1ccccc1)c1ccccc1)C(=O)O [SB290157]	shows agonist activity	does not induce calcium influx	did not potentiate	more potent than C3a63-77	more potent and efficacious	~10 fold	robust C3aR1 G protein dissociation agonist activity	no activity	more potent than C3a63-77	–	–
TLQPPSALRRRHYHHALPPSR [human TLQP-21]	–	–	–	–	–	–	–	–	–	3180 nM	–
TLQPPASSRRRHFHHALPPAR [mouse TLQP-21]	–	–	–	–	–	–	–	–	–	542 nM	191 nM
